Here are results for ten compounds from ChEMBL document CHEMBL2331219, “Synthesis and anti-Candida activity of novel 2-hydrazino-1,3-thiazole derivatives” (Bioorg Med Chem Lett, 2013).

What is called MIC is the lowest concentration that inhibits growth of the organism.

Data set [1] has as its system Candida parapsilosis. Put plainly: Antifungal activity against anidulafungin-resistant Candida parapsilosis isolate 22019 assessed as growth inhibition after 24 to 48 hrs by CLSI microbroth dilution method. The note with it: Lodderomyces parapsilosis. Type of data set: functional. In a few lines:
(§1)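 Microbroth dilution per CLSI M27-A3. Isolates subcultured for purity, incubated at 35 °C; five colonies >1 mm suspended in saline, adjusted to 0.5 × 10³ to 2.5 × 10³ in RPMI 1640 buffered to pH 7.0 with 0.165 M MOPS. Compounds diluted in RPMI to final […]. Read visually after 24 h and 48 h at 35 °C; MIC judged by turbidity against drug-free growth control.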
Background: Broth dilution looks for growth in wells or tubes with falling amounts of substance.

The subject of data set [2] is Candida parapsilosis. The data set is described as follows: Antifungal activity against anidulafungin-resistant Candida parapsilosis ANF8 assessed as growth inhibition after 24 to 48 hrs by CLSI microbroth dilution method. It counts as functional. Particulars: Lodderomyces parapsilosis. An outline of the steps:
as §1

Data set [3] deals with Nakaseomyces glabratus. The data set is described as follows: Antifungal activity against fluconazole-resistant Candida glabrata isolate 6258 assessed as growth inhibition after 24 to 48 hrs by CLSI microbroth dilution method. It counts as functional. An outline of the steps: as §1
Data set [4] relates to Nakaseomyces glabratus. Put plainly: Antifungal activity against voriconazole-resistant Candida glabrata clinical isolate 730 assessed as growth inhibition after 24 to 48 hrs by CLSI microbroth dilution method. It counts as functional. In a few lines:
as §1

Data set [5] has as its system Nakaseomyces glabratus. The data set is described as follows: Antifungal activity against voriconazole-resistant Candida glabrata clinical isolate 724 assessed as growth inhibition after 24 to 48 hrs by CLSI microbroth dilution method. Type of data set: functional. In a few lines: as §1
In data set [6] the test system is Candida albicans. Put plainly: Antifungal activity against azole-resistant Candida albicans clinical isolate 7.O.A assessed as growth inhibition after 24 to 48 hrs by CLSI microbroth dilution method. It counts as functional. An outline of the steps: as §1
Data set [7] has as its system Candida albicans. The data set is described as follows: Antifungal activity against fluconazole-resistant Candida albicans clinical isolate 5.O.A assessed as growth inhibition after 24 to 48 hrs by CLSI microbroth dilution method. Type of data set: functional. An outline of the steps: as §1
Data set [8] has as its system Candida albicans. The data set is described as follows: Antifungal activity against caspofungin-resistant Candida albicans assessed as growth inhibition after 24 to 48 hrs by CLSI microbroth dilution method.
Data set [9] is described as follows: Cytotoxicity against mouse NIH/3T3 cells assessed as cell viability at 62.5 ug/mL after 24 hrs by MTT assay relative to control. Type of data set: cell-based, NIH3T3. The note with it: read-out: Activity. In a few lines:
(§2)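 NIH/3T3 fibroblasts kept in DMEM with 10% fetal calf serum, penicillin/streptomycin, 37 °C, 5% CO2. Cells seeded at 2 × 10⁴ cells/mL, grown 24 h, then given compound (DMSO stock diluted in medium, final DMSO <0.1%) for 24 h. MTT at 0.5 mg/mL final added for 4 h, formazan dissolved in DMSO, absorbance read at 540 nm. Triplicate wells, mean ± SD, assay run twice.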
For orientation: Tetrazolium dyes change colour on reduction, which living cells bring about.

Data set [10] can be described thus: Cytotoxicity against mouse NIH/3T3 cells assessed as cell viability at 31.3 ug/mL after 24 hrs by MTT assay relative to control. Particulars: read-out: Activity. Type of data set: cell-based, NIH3T3. In a few lines: as §2
A short description of data set [11]: Cytotoxicity against mouse NIH/3T3 cells assessed as cell viability at 1 ug/mL after 24 hrs by MTT assay relative to control. The note with it: read-out: Activity. Type of data set: cell-based, NIH3T3. In a few lines: as §2
Data set [12] is described as follows: Cytotoxicity against mouse NIH/3T3 cells assessed as cell viability at 0.5 ug/mL after 24 hrs by MTT assay relative to control. The note with it: read-out: Activity. It counts as cell-based, NIH3T3. An outline of the steps: as §2

Converted amounts (≈) assume the structure as drawn.

In the case of `COc1ccc(O)c(-c2csc(N/N=C/c3cnc[nH]3)n2)c1`, the MIC in the data set with Candida parapsilosis [1], with Candida parapsilosis [2], in the data set with Nakaseomyces glabratus [3], in the data set on Nakaseomyces glabratus [4], in the data set on Nakaseomyces glabratus [5] and in the data set with Candida albicans [6] was > 16 µg/mL throughout. Moreover, the MIC with Candida albicans [7] and in the data set on Candida albicans [8] was > 16 µg/mL in each case.
Take `COc1ccc(O)c(-c2csc(N/N=C/c3c(-c4ccccc4)nc4scc(C)n34)n2)c1`: the viability at 24 h, 62.5 ug/mL in [9] came out at 59.5%. Besides, in data set [10], the viability at 24 h, 31.3 ug/mL was 64.1%. In addition, the viability at 24 h, 1 ug/mL in data set [11] is 90%. The viability at 24 h, 0.5 ug/mL in data set [12] is 94.6%. The MIC with Candida parapsilosis [1] is > 16 µg/mL; with Candida parapsilosis [2], 4 µg/mL (≈ 8.67 µM); in the data set with Nakaseomyces glabratus [3], > 16 µg/mL; with Nakaseomyces glabratus [4] it was 2 µg/mL (≈ 4.33 µM); in the data set on Nakaseomyces glabratus [5] it was > 16 µg/mL; in the data set on Candida albicans [6] it was > 16 µg/mL. Further, the MIC in the data set with Candida albicans [7] and with Candida albicans [8] was > 16 µg/mL throughout.
In the case of `C/C(=N\Nc1nc([C@H](C)NC(=O)OCc2ccccc2)cs1)c1ccc2c(c1)CCC2`, the MIC in the data set on Candida parapsilosis [1], with Candida parapsilosis [2], in the data set with Nakaseomyces glabratus [3], in the data set on Nakaseomyces glabratus [4], in the data set with Nakaseomyces glabratus [5] and with Candida albicans [6] was > 16 µg/mL in each case. For the same compound, the MIC in the data set on Candida albicans [7] and in the data set with Candida albicans [8] was > 16 µg/mL each time.
Turning to `C/C(=N\Nc1nc([C@H](Cc2ccccc2)NC(=O)OCc2ccccc2)cs1)c1ccc2c(c1)CCC2`, the MIC with Candida parapsilosis [1], in the data set on Candida parapsilosis [2], in the data set on Nakaseomyces glabratus [3], in the data set on Nakaseomyces glabratus [4], in the data set on Nakaseomyces glabratus [5] and in the data set with Candida albicans [6] was > 16 µg/mL throughout. In addition, the MIC in the data set with Candida albicans [7] and with Candida albicans [8] was > 16 µg/mL throughout.
Take `C/C(=N\Nc1nc([C@H](Cc2c[nH]c3ccccc23)NC(=O)OCc2ccccc2)cs1)c1ccc2c(c1)CCC2`: the MIC was 8 µg/mL (≈ 14.6 µM) in the data set on Candida parapsilosis [1]; > 16 µg/mL in the data set with Candida parapsilosis [2]; > 16 µg/mL in the data set with Nakaseomyces glabratus [3]; 8 µg/mL (≈ 14.6 µM) with Nakaseomyces glabratus [4]; > 16 µg/mL with Nakaseomyces glabratus [5]; > 16 µg/mL with Candida albicans [6]. The MIC in the data set with Candida albicans [7] and in the data set with Candida albicans [8] was > 16 µg/mL throughout.
Take `C[C@@H]1[C@H](O)[C@@H](C)/C=C/C=C/C=C/C=C/C=C/C=C/C=C/[C@H](O[C@@H]2O[C@H](C)[C@@H](O)[C@H](N)[C@@H]2O)C[C@@H]2O[C@](O)(C[C@@H](O)C[C@@H](O)[C@H](O)CC[C@@H](O)C[C@@H](O)CC(=O)O[C@H]1C)C[C@H](O)[C@H]2C(=O)O` [AMPHOTERICIN B]: the MIC in the data set on Candida parapsilosis [1] came to 1 µg/mL (≈ 1.08 µM); in the data set with Candida parapsilosis [2] it was 0.5 µg/mL (≈ 0.541 µM); in the data set with Nakaseomyces glabratus [3], 1 µg/mL (≈ 1.08 µM); in the data set with Nakaseomyces glabratus [4] it was 1 µg/mL (≈ 1.08 µM); with Nakaseomyces glabratus [5], 0.5 µg/mL (≈ 0.541 µM); with Candida albicans [6], 0.5 µg/mL (≈ 0.541 µM). The MIC in the data set on Candida albicans [7] and in the data set on Candida albicans [8] was 0.5 µg/mL (≈ 0.541 µM) throughout.
As for `CC[C@H](C)C[C@H](C)CCCCCCCCC(=O)N[C@H]1C[C@@H](O)[C@@H](NCCN)NC(=O)[C@@H]2[C@@H](O)CCN2C(=O)[C@H]([C@H](O)CCN)NC(=O)[C@H]([C@H](O)[C@@H](O)c2ccc(O)cc2)NC(=O)[C@@H]2C[C@@H](O)CN2C(=O)[C@H]([C@@H](C)O)NC1=O` [CASPOFUNGIN], the MIC with Candida parapsilosis [1] is 0.5 µg/mL (≈ 0.457 µM); with Candida parapsilosis [2], 8 µg/mL (≈ 7.32 µM); in the data set on Nakaseomyces glabratus [3] it was 2 µg/mL (≈ 1.83 µM); in the data set on Nakaseomyces glabratus [4] it was 2 µg/mL (≈ 1.83 µM); in the data set with Nakaseomyces glabratus [5] it was 0.5 µg/mL (≈ 0.457 µM); in the data set with Candida albicans [6], 0.25 µg/mL (≈ 0.229 µM). Further, the MIC in the data set on Candida albicans [7] and with Candida albicans [8] was 0.5 µg/mL (≈ 0.457 µM) each time.
As for `OC(Cn1cncn1)(Cn1cncn1)c1ccc(F)cc1F` [FLUCONAZOLE], the MIC was 64 µg/mL (≈ 209 µM) in the data set with Candida parapsilosis [1]; 1 µg/mL (≈ 3.27 µM) in the data set with Candida parapsilosis [2]; 16 µg/mL (≈ 52.2 µM) in the data set on Nakaseomyces glabratus [3]; 64 µg/mL (≈ 209 µM) in the data set on Nakaseomyces glabratus [4]; 64 µg/mL (≈ 209 µM) in the data set with Nakaseomyces glabratus [5]; > 64 µg/mL with Candida albicans [6]. Further, the figures for the MIC in the data set with Candida albicans [7] and in the data set with Candida albicans [8] were 32 µg/mL (≈ 104 µM) and 0.125 µg/mL (≈ 0.408 µM), respectively.
For the compound `CCC(C)n1ncn(-c2ccc(N3CCN(c4ccc(OCC5COC(Cn6cncn6)(c6ccc(Cl)cc6Cl)O5)cc4)CC3)cc2)c1=O` (centres undefined) [ITRACONAZOLE], the MIC in the data set with Candida parapsilosis [1] was 0.5 µg/mL (≈ 0.709 µM); with Candida parapsilosis [2], 0.03 µg/mL (≈ 0.0425 µM); with Nakaseomyces glabratus [3], 0.5 µg/mL (≈ 0.709 µM); in the data set on Nakaseomyces glabratus [4], 1 µg/mL (≈ 1.42 µM); in the data set on Nakaseomyces glabratus [5], 2 µg/mL (≈ 2.83 µM); in the data set with Candida albicans [6] it was > 16 µg/mL. Moreover, the values for the MIC in the data set on Candida albicans [7] and with Candida albicans [8] were 0.5 µg/mL (≈ 0.709 µM) and 0.03 µg/mL (≈ 0.0425 µM), respectively.
On to `C[C@@H](c1ncncc1F)[C@](O)(Cn1cncn1)c1ccc(F)cc1F` [VORICONAZOLE], for which the MIC in the data set with Candida parapsilosis [1] is 0.25 µg/mL (≈ 0.716 µM); in the data set on Candida parapsilosis [2], 0.06 µg/mL (≈ 0.172 µM); in the data set on Nakaseomyces glabratus [3], 2 µg/mL (≈ 5.73 µM); with Nakaseomyces glabratus [4], 16 µg/mL (≈ 45.8 µM); in the data set on Nakaseomyces glabratus [5], 8 µg/mL (≈ 22.9 µM); with Candida albicans [6] it was > 16 µg/mL. For the same compound, the MIC in the data set with Candida albicans [7] and in the data set with Candida albicans [8] was 0.25 µg/mL (≈ 0.716 µM) each time.
